# M18AAP inhibitor = PfM18AAP inhibitors, malaria aminopeptidase, primary screen, biochemical, QFRET, recombinant enzyme; M18 aspartyl aminopeptidase (Plasmodium falciparum 3D7); H-Glu-NHMec fluorogenic cleavage; inhibition, % at 7.35 µM; hit rate 1.2% among 290,000; AID 1822, 2009;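 active means inhibition above the campaign mean inhibition over all tested compounds plus 3 SD, cut at about 28% in these data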;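 further: 0% = plate median of test compound wells and 100% = 2 mM ZnCl2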
# AHR act = AHR activators, primary screen, cell-based, luminescence, luciferase reporter, human. AHR-responsive luciferase reporter cells. activation, % at 5 µM. hit rate 2.5% among 320,000. AID 2796, 2010; in the data active means activation above about 47%;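 further: 0% = vehicle wells and 100% = reference agonist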
# HDAC3 inh = HDAC3 deacetylase inhibitors, primary screen, biochemical, fluorescence, cell-free homogeneous. Histone deacetylase 3 (Homo sapiens), O15379. recombinant HDAC3, fluorogenic peptide/trypsin coupled. inhibition, % at 8.3 µM. hit rate 0.15% among 320,000; in the data active means inhibition above about 26%, passing the limit was not always enough
# Target sequence (O15379 whole entry, looked up): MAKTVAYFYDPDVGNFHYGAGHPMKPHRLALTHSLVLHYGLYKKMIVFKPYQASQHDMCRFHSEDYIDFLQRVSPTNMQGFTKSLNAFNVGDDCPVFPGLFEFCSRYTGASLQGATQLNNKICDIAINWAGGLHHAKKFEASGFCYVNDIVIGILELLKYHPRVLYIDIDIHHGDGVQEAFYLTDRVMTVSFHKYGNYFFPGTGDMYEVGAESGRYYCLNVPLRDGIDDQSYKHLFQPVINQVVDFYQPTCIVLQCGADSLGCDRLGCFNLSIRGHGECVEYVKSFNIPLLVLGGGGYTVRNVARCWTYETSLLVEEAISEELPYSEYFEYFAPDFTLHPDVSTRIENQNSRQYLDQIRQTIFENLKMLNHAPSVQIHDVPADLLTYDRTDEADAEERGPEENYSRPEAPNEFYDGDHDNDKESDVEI
# CTSL1 counter = Fasciola hepatica cathepsin L1 inhibitors, primary screen, counter-screen for PFM18AAP inhibitor project, biochemical, QFRET, fluorogenic peptide substrate | recombinant F. hepatica cathepsin L1, Z-Leu-Arg-MCA fluorescence | inhibition, % at 5.96 µM | hit rate 0.49% among 300,000 | AID 1906, 2009;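 active means inhibition above the mean of all tested compounds plus 3 SD, set per screening campaign, cut at about 17% in these data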;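 further: 0% = plate median of test compound wells and 100% = 1 µM Z-Phe-Ala-diazomethylketone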
# SENP1 FRET inh = human SENP1 catalytic domain inhibitors, primary screen, biochemical, FRET, uHTS. hit rate 0.21% among 360,000. Sentrin-specific protease 1 (Homo sapiens), Q9P0U3. inhibition, % at 10 µM. AID 624204, 2012. recombinant SENP1 catalytic domain, CyPet-SUMO1-YPet FRET cleavage;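 active means inhibition at least 30% at 10 µM, raw YFP signal under a set limit, fluorescence ratio 0.5 to 1.5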;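 further: 0% = enzyme with DMSO and 100% = no enzyme wells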
#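 Material: hSENP1 catalytic domain, recombinant; medium: Tris pH 8 with BME, BSA, NP40 and catalase; compound: single concentration of 10 µM compound, 0.5% DMSO final; technique: FRET read of cyan and yellow fluorescence; timing: 50 min enzyme reaction, room temperature, light-protected; reagent: SFCypet-SUMO1-SFYpet substrate at 25 nM; control set: no-enzyme low, enzyme-DMSO high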
# FXN GAA850 act = FXN promoter activators, primary screen, cell-based, luciferase luminescence, HEK293 lucGAA850; HEK293 lucGAA850 FXN promoter luciferase reporter, 24 h; percent of 10 µM SAHA response; activation, % at 6 µM; hit rate 0.56% among 360,000; AID 540364, 2011;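 active means activation above the average of all compounds screened plus 3 SD, cutoff fixed separately per campaign, cut at about 7.5% in these data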;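 further: 0% = DMSO wells and 100% = 10 µM SAHA wells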
# An asterisk follows results filed as active; / = not tested or not shown. A selection: hits, their analogues and other compounds. The true share with any hit is near 4.2%.
SMILES,M18AAP inhibitor,AHR act,HDAC3 inh,CTSL1 counter,SENP1 FRET inh,FXN GAA850 act
CCCC(C)NC(=O)CSc1nc2ccc(C)cc2[nH]1 (stereo unspecified),2,51*,-5,1,1,2
CC(C)CN(CCNC(=O)CN1C(=O)COc2ccc(S(=O)(=O)N3CCC(C)CC3)cc21)CC(C)C,-8,4,-5,20*,1,1
CC1CC(C)CN(S(=O)(=O)c2ccc(C(=O)OCC(=O)Nc3ccccc3)cc2)C1 (stereo unspecified),/,/,/,/,1,1
Cc1ccc(C)c(S(=O)(=O)N2C(=S)NC(=O)C2C(C)C)c1 (stereo unspecified),16,3,6,17*,2,2
COc1ccc(OC)c(NC(=O)c2ccccc2NC(=O)c2ccco2)c1,3,6,/,0,3,0
O=C(CCc1nnc(Cc2ccc(-c3ccccc3)cc2)o1)NCCc1cccnc1,-3,0,3,-2,-1,-1
Cc1cc(C)cc(N=c2c([N+](=O)[O-])nn(-c3cccc(Cl)c3)n2O)c1,13,69*,7,3,3,2
C=CCn1c(NCc2ccc3c(c2)OCO3)nc2ccccc21,0,43,3,-1,-8,4
COc1ncnc2c1ncn2CCCN[C@H](C)c1cccc2ccccc12,/,/,/,/,0,2
C(=C\c1nccc2c1[nH]c1ccccc12)/c1ccccc1,12,62*,8,2,-132,0
COc1ccc(Br)cc1/C=C1\Oc2ccccc2NC1=O,-6,23,-7,6,-49,3
O=C(NCC1(c2ccccc2)CCCC1)c1ccc(Br)cc1,4,9,10,-2,1,2
CC1(Cc2ccc(Cl)s2)C(=O)Nc2c(Cl)ccc(Cl)c21 (stereo unspecified),/,/,/,/,1,1
CCOC(=O)C1=C(C)OC2(O)c3ccccc3C(=O)C12O (stereo unspecified),-1,-1,1,59*,4,2
Cn1c(SCc2cccc(F)c2)nnc1-c1cnccn1,9,1,4,54*,0,3
O=C(Nc1ccc2c(c1)OCCO2)C1CCCN(S(=O)(=O)c2cccs2)C1 (stereo unspecified),-9,12,-2,-2,1,-2
CCc1ccc2nc(NC(=O)C3CSC4(C)CCC(=O)N34)sc2c1 (stereo unspecified),/,66*,-5,1,-3,3
O=C(NC(=S)NNC(=O)c1cccs1)c1ccccc1,11,52*,-2,1,4,3
Cc1ccc(C)c(N2CCN(CCN3CCCCC3)CC2)c1,7,3,1,-6,2,0
CCC(=O)Nc1nc2ccc3sc(C)nc3c2s1,1,69*,8,2,-7,-6
COc1ccc(-c2cc3cc(OC)c(OC)cc3c(C)n2)cc1,3,82*,-20,6,-1,5
Cc1cc(NC(=O)c2nn(C)c(C)c2Br)no1,-2,63*,3,-3,-2,4
O=C(COC(=O)C1CC(=O)N(c2ccccc2)C1)c1ccccc1 (stereo unspecified),2,0,-3,-39,1,0
Cc1cccc(NC(=O)Nc2cnccn2)c1,-3,39,0,-1,1,2
Cc1ccc(C(=O)Nc2ccc(C(=O)N/N=C/c3ccc(C)o3)cc2)cc1,10,4,-6,0,-7,1
SMILES,M18AAP inhibitor,AHR act,HDAC3 inh,CTSL1 counter,SENP1 FRET inh,FXN GAA850 act
COc1ccccc1/C=N/NC(=O)c1c(-c2ccccc2)noc1C,10,3,3,3,4,-1
CCc1ccc2c(c1)NC(=O)C2(C)Cc1ccc(F)cc1 (stereo unspecified),/,/,/,/,1,3
O=C(N/N=C/c1ccc(O)c2ncccc12)c1cccc(Br)c1,6,2,-5,4,52*,-4
CN1CCN(C2=C(Cl)C(=O)N(c3cccc(Cl)c3)C2=O)CC1,0,8,2,23*,2,0
O=c1c2ccccc2[nH]c(=S)n1CCCn1ccnc1,8,68*,1,-3,2,1
O=C(Nc1ccc2c(c1)OCCO2)C(c1ccnc2ccccc12)N1CCN(C/C=C/c2ccccc2)CC1 (stereo unspecified),/,/,/,/,-3,/
